According to ChEMBL document CHEMBL1795294, “Modulation of the activity of histone acetyltransferases by long chain alkylidenemalonates (LoCAMs)” (Bioorg Med Chem, 2011):
pIC50: −log10 of the molar value. The source made the active and inactive calls. The calls are words filed in the database; no cut-off is given here.

Legend:
U-937 [1] = assay: Inhibition of histone acetyltransferase in human U937 cells assessed as inhibition of acetylation of histone H4 at K8 at 50 uM after 24 hrs by Western blotting; assay type: cell-based
Procedure, shortened: (§1)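 U937 cells treated 24 h at 50 µM. Acid-extracted histones (Triton buffer lysis, then 0.2 M HCl overnight at 4 °C) immunoblotted with site-specific antibodies (H3K9/K14/K18/K56ac, H4K5/K8/K16ac, pan-acetyl H4; 1:1000). Loading checked by Ponceau Red staining, or by histone H1 for pan-acetyl H4.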

MCF7 = assay: Inhibition of histone acetyltransferase in human MCF7 cells assessed as increase of alpha-tubulin acetylation level at 15 and 30 uM after 15 mins by Western blotting
U-937 [2] = assay: Inhibition of histone acetyltransferase in human U937 cells assessed as inhibition of acetylation of histone H3 at K56 at 50 uM after 24 hrs by Western blotting; assay type: cell-based; procedure, shortened: as §1
U-937 [3] = assay: Inhibition of histone acetyltransferase in human U937 cells assessed as inhibition of acetylation of histone H3 at K18 at 50 uM after 24 hrs by Western blotting; assay type: cell-based; procedure, shortened: as §1
[4] = biological target: Histone acetyltransferase p300 (Homo sapiens) (UniProt Q09472); assay: Binding affinity to immobilized His6-tagged human full-length KAT3B expressed in Sf9 cells by surface plasmon resonance assay
Sequence of Histone acetyltransferase p300 (Homo sapiens) (Q09472 whole entry, the tested form may be a part): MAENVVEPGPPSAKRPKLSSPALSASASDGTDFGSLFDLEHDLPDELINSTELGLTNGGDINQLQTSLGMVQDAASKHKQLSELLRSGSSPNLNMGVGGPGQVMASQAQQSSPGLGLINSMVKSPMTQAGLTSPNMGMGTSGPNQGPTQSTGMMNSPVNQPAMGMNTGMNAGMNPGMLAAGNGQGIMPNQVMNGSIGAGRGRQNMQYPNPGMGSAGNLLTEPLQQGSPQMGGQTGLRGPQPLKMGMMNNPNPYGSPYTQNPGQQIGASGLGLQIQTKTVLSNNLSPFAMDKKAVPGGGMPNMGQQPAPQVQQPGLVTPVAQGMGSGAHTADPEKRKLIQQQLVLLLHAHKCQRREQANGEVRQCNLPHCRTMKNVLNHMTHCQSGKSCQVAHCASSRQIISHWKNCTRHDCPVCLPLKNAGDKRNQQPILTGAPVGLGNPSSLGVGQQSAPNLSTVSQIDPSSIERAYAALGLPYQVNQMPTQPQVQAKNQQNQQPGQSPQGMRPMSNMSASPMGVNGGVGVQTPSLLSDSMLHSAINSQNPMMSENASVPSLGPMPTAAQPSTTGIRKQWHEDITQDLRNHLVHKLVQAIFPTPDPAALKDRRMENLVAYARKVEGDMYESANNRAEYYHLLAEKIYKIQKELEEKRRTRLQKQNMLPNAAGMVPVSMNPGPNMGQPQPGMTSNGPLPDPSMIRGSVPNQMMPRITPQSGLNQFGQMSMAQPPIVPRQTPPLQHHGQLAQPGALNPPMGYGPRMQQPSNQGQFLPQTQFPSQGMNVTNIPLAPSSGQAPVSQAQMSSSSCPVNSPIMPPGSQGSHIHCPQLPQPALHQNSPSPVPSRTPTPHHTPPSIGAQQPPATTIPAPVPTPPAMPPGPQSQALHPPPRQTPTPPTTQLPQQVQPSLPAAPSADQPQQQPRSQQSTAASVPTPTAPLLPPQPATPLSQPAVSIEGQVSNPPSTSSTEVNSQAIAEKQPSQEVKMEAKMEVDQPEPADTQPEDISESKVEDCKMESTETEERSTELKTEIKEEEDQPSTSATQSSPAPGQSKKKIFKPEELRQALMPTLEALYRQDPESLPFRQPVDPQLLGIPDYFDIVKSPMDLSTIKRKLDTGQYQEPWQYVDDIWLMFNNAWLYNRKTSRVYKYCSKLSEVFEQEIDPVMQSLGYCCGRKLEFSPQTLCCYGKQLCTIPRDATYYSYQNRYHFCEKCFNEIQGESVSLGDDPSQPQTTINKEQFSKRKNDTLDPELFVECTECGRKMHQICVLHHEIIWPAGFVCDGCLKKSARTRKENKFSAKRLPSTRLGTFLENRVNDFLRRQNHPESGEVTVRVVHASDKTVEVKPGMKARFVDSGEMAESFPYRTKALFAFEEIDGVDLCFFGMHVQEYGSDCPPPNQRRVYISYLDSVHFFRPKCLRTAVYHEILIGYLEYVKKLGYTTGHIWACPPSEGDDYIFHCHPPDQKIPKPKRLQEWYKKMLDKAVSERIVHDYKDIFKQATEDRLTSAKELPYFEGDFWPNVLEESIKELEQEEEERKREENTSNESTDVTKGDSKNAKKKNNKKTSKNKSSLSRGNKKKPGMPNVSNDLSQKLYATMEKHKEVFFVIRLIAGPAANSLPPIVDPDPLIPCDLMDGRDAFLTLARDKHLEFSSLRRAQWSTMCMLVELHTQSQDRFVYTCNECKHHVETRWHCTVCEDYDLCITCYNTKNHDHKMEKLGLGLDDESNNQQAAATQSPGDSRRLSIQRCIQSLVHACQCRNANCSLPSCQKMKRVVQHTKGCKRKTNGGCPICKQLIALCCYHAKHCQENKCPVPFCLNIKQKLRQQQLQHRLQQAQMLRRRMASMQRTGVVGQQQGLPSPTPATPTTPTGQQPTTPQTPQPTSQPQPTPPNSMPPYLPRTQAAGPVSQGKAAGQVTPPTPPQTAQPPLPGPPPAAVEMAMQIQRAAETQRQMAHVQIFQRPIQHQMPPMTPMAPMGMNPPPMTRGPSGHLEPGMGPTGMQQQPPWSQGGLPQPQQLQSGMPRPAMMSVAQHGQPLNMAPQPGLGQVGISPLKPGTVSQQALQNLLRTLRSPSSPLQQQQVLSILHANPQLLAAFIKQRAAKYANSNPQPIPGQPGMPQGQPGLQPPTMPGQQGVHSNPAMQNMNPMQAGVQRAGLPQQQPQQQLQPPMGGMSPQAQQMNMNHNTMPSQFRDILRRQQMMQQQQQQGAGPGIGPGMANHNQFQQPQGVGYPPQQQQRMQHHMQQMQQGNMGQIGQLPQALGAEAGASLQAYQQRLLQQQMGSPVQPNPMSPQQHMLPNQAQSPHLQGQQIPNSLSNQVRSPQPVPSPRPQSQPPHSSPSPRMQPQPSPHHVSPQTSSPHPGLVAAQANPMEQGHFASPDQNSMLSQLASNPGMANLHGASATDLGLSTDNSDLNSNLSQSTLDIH

[5] = biological target: Histone acetyltransferase p300 (Homo sapiens) (UniProt Q09472); assay: Binding affinity to His6-tagged immobilized human KAT3B catalytic domain expressed in Sf9 cells by surface plasmon resonance assay
U-937 [6] = assay: Induction of apoptosis in human U937 cells at 50 uM after 30 hrs using annexin V/propidium iodide double-staining by FACS analysis; assay type: functional
Procedure, shortened: (§2)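 U937 cells at 200,000 cells/mL, 37 °C, 5% CO2, exposed 30 h at 50 or 25 µM. Dose–response runs used 5–200 µM, with IC50 taken as the concentration giving 50% apoptosis. Annexin V/propidium iodide double staining, apoptotic subpopulations counted by FACS. Three independent experiments, mean ± SD.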

U-937 [7] = assay: Induction of apoptosis in human U937 cells after 30 hrs using annexin V/propidium iodide double-staining by FACS analysis; assay type: functional, cell-based; conditions: U-937, 30 h; procedure, shortened: as §2
[8] = biological target: Histone acetyltransferase KAT2B (Homo sapiens) (UniProt Q92831); assay: Inhibition of human recombinant KAT2B using histone H4 peptide as substrate at 50 uM after 2 hrs
Sequence of Histone acetyltransferase KAT2B (Homo sapiens) (Q92831 whole entry, looked up, the tested form may be a part): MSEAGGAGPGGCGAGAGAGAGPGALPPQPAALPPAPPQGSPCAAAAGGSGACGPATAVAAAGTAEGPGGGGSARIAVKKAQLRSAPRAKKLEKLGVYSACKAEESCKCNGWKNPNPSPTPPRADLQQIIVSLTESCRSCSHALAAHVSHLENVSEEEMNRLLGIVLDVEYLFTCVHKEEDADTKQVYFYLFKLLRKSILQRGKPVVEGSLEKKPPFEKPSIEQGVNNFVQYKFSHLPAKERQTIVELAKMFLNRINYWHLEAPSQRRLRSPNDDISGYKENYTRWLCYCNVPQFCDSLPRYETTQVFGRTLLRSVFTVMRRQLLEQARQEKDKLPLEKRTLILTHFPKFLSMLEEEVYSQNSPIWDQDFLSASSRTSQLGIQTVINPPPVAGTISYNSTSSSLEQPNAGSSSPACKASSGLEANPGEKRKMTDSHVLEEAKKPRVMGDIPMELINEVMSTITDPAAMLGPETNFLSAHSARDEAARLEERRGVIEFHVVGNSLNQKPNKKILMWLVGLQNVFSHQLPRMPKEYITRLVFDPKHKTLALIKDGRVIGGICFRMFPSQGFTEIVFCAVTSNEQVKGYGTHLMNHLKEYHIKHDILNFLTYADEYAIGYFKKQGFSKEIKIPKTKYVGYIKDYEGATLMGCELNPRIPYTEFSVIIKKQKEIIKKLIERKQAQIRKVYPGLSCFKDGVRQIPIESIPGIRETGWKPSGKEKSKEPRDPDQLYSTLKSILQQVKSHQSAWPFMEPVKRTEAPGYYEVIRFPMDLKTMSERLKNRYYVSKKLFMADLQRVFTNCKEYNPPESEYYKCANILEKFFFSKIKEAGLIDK
Procedure, shortened: (§3)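 Human PCAF (200 ng) in KAT buffer with 10 µg histone H4 peptide (aa 2–24), 20 µM acetyl-CoA with 0.5 µCi/mL [3H]-acetyl-CoA, and compound at 50 µM final, 2 h at 37 °C. Spotted on P81 paper in triplicate, washed with TCA then acetone, scintillation counted. Activity given as % of untreated control (100%).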

U-937 [9] = assay: Inhibition of histone acetyltransferase in human U937 cells assessed as inhibition of acetylation of histone H3 at K14 at 50 uM after 24 hrs by Western blotting; assay type: cell-based; procedure, shortened: as §1
U-937 [10] = assay: Inhibition of histone acetyltransferase in human U937 cells assessed as inhibition of acetylation of histone H4 at K5 at 50 uM after 24 hrs by Western blotting; assay type: cell-based; procedure, shortened: as §1
U-937 [11] = assay: Induction of granulocytic differentiation in human U937 after […] using propidium iodide staining by FACS analysis; assay type: functional, cell-based
[12] = biological target: CREB-binding protein (Homo sapiens) (UniProt Q92793); assay: Inhibition of human recombinant KAT3A expressed in Escherichia coli BL21 using histone H4 peptide as substrate at 50 uM after 2 hrs relative to control
Procedure, shortened: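 Recombinant CBP fragment (aa 1098–1877) from E. coli BL21, affinity purified. Spotted on P81 paper in triplicate, washed with TCA/acetone, scintillation DPM compared with negative control, expressed as %.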

U-937 [13] = assay: Cell cycle arrest in human U937 cells assessed as accumulation at S phase at 50 uM after 30 hrs using propidium iodide staining by flow cytometry; assay type: functional, cell-based
Procedure, shortened: (§4)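 U937 cells kept at 200,000 cells/mL, 37 °C, 5% CO2, treated 30 h at 50 or 25 µM. Phase distribution by flow cytometry. Three independent experiments, mean ± SD.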

U-937 [14] = assay: Inhibition of histone acetyltransferase in human U937 cells assessed as inhibition of acetylation of histone H4 at K16 at 50 uM after 24 hrs by Western blotting; assay type: cell-based; procedure, shortened: as §1
Albumin = Albumin (Bos taurus, UniProt P02769); assay: Binding affinity to bovine serum albumin by surface plasmon resonance assay; conditions: cattle
Sequence of Albumin (P02769 whole entry): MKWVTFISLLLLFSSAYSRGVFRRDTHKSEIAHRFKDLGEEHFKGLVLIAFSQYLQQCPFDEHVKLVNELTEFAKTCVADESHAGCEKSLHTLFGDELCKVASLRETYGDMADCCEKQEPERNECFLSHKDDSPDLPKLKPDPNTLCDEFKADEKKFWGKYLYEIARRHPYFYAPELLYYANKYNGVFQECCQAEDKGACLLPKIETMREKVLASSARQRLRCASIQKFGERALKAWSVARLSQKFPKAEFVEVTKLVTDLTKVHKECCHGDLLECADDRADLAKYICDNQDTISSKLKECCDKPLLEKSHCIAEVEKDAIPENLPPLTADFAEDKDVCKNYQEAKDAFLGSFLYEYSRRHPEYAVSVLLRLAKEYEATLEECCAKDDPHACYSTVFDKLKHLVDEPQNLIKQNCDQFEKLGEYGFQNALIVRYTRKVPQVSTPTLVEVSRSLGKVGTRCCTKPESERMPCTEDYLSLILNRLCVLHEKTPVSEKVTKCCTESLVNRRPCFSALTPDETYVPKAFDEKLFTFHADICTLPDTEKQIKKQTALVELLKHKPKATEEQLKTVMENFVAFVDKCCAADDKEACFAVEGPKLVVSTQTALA

U-937 [15] = assay: Inhibition of histone acetyltransferase in human U937 cells assessed as inhibition of acetylation of histone H3 at K9 at 50 uM after 24 hrs by Western blotting; assay type: cell-based; procedure, shortened: as §1
U-937 [16] = assay: Inhibition of histone acetyltransferase in human U937 cells assessed as increase of histone H3 acetylation level at 50 uM after 15 mins by Western blotting; assay type: cell-based
Procedure, shortened: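 U937 cells treated at 50 µM. Histones prepared by Triton extraction buffer lysis, then overnight 0.2 M HCl extraction at 4 °C, Bradford quantitation. Immunoblot with pan-acetyl-H3 antibody (1:1000), Ponceau Red staining as loading check.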

[17] = biological target: Histone deacetylase (Homo sapiens) (UniProt Q13547+O15379+Q9UBN7+Q92769+Q9UQL6+Q8WUI4+Q9BY41+Q96DB2+P56524+Q9UKV0+Q969S8); assay: Inhibition of HDAC in human U937 cells at 50 uM after 15 mins by Western blotting; assay type: cell-based; conditions: U-937
U-937 [18] = assay: Induction of apoptosis in human U937 cells at 25 uM after 30 hrs using annexin V/propidium iodide double-staining by FACS analysis; assay type: functional, cell-based; procedure, shortened: as §2
U-937 [19] = assay: Cell cycle arrest in human U937 cells assessed as accumulation at S phase at 25 uM after 30 hrs using propidium iodide staining by flow cytometry; assay type: functional, cell-based; procedure, shortened: as §4
[20] = biological target: Histone acetyltransferase KAT2B (Homo sapiens) (UniProt Q92831); assay: Increase of human recombinant KAT2B acetylation activity using histone H4 peptide as substrate at 50 uM after 2 hrs; procedure, shortened: as §3
U-937 [21] = assay: Inhibition of histone acetyltransferase in human U937 cells assessed as increase of acetylation of histone H3 at K9 at 50 uM after 24 hrs by Western blotting; assay type: cell-based; procedure, shortened: as §1
U-937 [22] = assay: Inhibition of histone acetyltransferase in human U937 cells assessed as increase of acetylation of histone H3 at K18 at 50 uM after 24 hrs by Western blotting; assay type: cell-based; procedure, shortened: as §1
U-937 [23] = assay: Inhibition of histone acetyltransferase in human U937 cells assessed as increase of pan-acetylated histone H4 level at 50 uM after 24 hrs by Western blotting; assay type: cell-based; procedure, shortened: as §1

SMILES | inhibition (MCF7) | inhibition [8] | Activity (U-937 [11]) | inhibition [12] | inhibition (U-937 [16]) | inhibition [17] | Activity (U-937 [18]) | Activity (U-937 [19]) | further results
CCCCCCCCCCC=C(C(=O)OCC)C(=O)OCC | inactive | Active | inactive | Active | Active | – | – | – | inhibition (U-937 [1]): inactive; inhibition (U-937 [2]): Active; inhibition (U-937 [3]): Active; Activity [4]: Dose-dependent effect; Activity [5]: inactive; Activity (U-937 [6]): 25.4%; pIC50 (U-937 [7]): 3.81; inhibition (U-937 [9]): Active; inhibition (U-937 [10]): Active; Activity (U-937 [13]): Active; inhibition (U-937 [14]): Active; Activity (Albumin): Not Active; inhibition (U-937 [15]): Active
CCCCCCCCCCCCCCC(C)=C(C(=O)OCC)C(=O)OCC | inactive | – | inactive | Active | inactive | inactive | inactive | inactive | –
CCCCCCCCCCCCCCC(Cl)=C(C(=O)OCC)C(=O)OCC | inactive | – | inactive | Active | inactive | inactive | inactive | inactive | Activity [20]: Active
CCCCCCCCCCCCCC(C(=O)OCC)C(=O)OCC | inactive | Active | inactive | Active | inactive | inactive | inactive | inactive | –
CCCCCCCCCCCCCCCC(C(=O)OCC)C(=O)OCC | inactive | – | inactive | Active | inactive | inactive | inactive | inactive | –
CCCCCCCCCCCCCCCCC(O)=C(C(=O)OCC)C(=O)OCC | inactive | – | inactive | Active | inactive | inactive | inactive | inactive | –
CCCCCCCCCCCCCCC(O)=C(C(=O)OCC)C(=O)OCC | inactive | – | inactive | 52% | inactive | inactive | inactive | inactive | Activity [20]: Active
CCCCCCCCCCCCCCC=C1C(=O)OC(C)(C)OC1=O | inactive | Active | inactive | Active | inactive | inactive | inactive | inactive | –
CCCCCCCCCCCCC=C(C(=O)OCC)C(=O)OCC | – | Active | inactive | inactive | – | – | inactive | inactive | inhibition (U-937 [1]): inactive; inhibition (U-937 [2]): inactive; inhibition (U-937 [3]): Active; inhibition (U-937 [9]): inactive; inhibition (U-937 [10]): inactive; inhibition (U-937 [14]): inactive; inhibition (U-937 [15]): Active
CCCCCCCCCCCC=C(C(=O)OCC)C(=O)OCC | inactive | Active | inactive | Active | Active | – | – | – | inhibition (U-937 [1]): inactive; inhibition (U-937 [2]): Active; Activity [4]: Dose-dependent effect; Activity [5]: inactive; Activity (U-937 [6]): 60.2%; pIC50 (U-937 [7]): 4.07; inhibition (U-937 [21]): Active; inhibition (U-937 [9]): Active; inhibition (U-937 [10]): Active; inhibition (U-937 [22]): Active; inhibition (U-937 [23]): Active; Activity (U-937 [13]): Active; inhibition (U-937 [14]): Active; Activity (Albumin): Not Active
C=CC/C=C\C/C=C\CCCCCCCc1cccc(O)c1C(=O)O | – | – | – | 62% | – | – | – | – | –
CCCCCCCCCCCCCC=C(C(=O)OCC)C(=O)OCC | inactive | – | inactive | Active | Active | inactive | – | – | inhibition (U-937 [1]): inactive; inhibition (U-937 [2]): Active; inhibition (U-937 [3]): Active; Activity [4]: Dose-dependent effect; Activity [5]: Dose-dependent effect; Activity (U-937 [6]): 51.8%; pIC50 (U-937 [7]): 4.37; inhibition (U-937 [9]): Active; inhibition (U-937 [10]): Active; Activity [20]: Active; Activity (U-937 [13]): Active; inhibition (U-937 [14]): Active; Activity (Albumin): Not Active; inhibition (U-937 [15]): Active
CCCCCCCCCCCCCCCC1C(=O)OC(C)(C)OC1=O | inactive | Active | inactive | Active | inactive | inactive | inactive | inactive | –
CCCCCCCCCCCCCCC(N)=C(C(=O)OCC)C(=O)OCC | – | – | inactive | – | – | – | inactive | inactive | –
CCCCCCCCCCCCCCC=C(C(C)=O)C(C)=O | inactive | Active | inactive | 79% | Active | – | – | – | inhibition (U-937 [1]): inactive; inhibition (U-937 [2]): inactive; inhibition (U-937 [3]): inactive; Activity [4]: Dose-dependent effect; Activity [5]: inactive; Activity (U-937 [6]): Active; inhibition (U-937 [9]): Active; inhibition (U-937 [10]): inactive; Activity (U-937 [13]): Active; inhibition (U-937 [14]): inactive; Activity (Albumin): Not Active; inhibition (U-937 [15]): Active
CCCCCCCCCCCCCCC(C(=O)OCC)C(=O)OCC | inactive | – | inactive | Active | inactive | inactive | inactive | inactive | –
CCCCCCCCCCCCCC(C)=C(C(=O)OCC)C(=O)OCC | inactive | – | inactive | Active | inactive | inactive | inactive | inactive | –
